Source: ChEMBL document CHEMBL1138406, “Bioactive pregnanes from Nerium oleander” (J Nat Prod, 2007)
In brackets after ≈: the same amount, converted by molar mass.

What was measured:
WI-38 VA13 = assay: Cytotoxicity against human VA13 cells; format: cell-based
Outline: (§1)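 IC50 in µg/mL, taken as the mean of duplicate determinations.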

HepG2 = assay: Cytotoxicity against human HepG2 cells; format: cell-based; outline: as §1
[1] = Cytotoxicity against human WI38 cells; format: cell-based; details: WI-38; outline: as §1
[2] = Effect on calcein accumulation in multidrug resistant human 2780 AD cells at 25 ug/mL relative to control; format: functional
Outline: (§2)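 Calcein (formed from calcein AM by cellular esterase) accumulated in multidrug-resistant ovarian cancer 2780 AD cells. Read in the presence of 0.25, 2.5 or 25 µg/mL test compound and expressed as % of control. Means of triplicate determinations.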

[3] = Effect on calcein accumulation in multidrug resistant human 2780 AD cells at 2.5 ug/mL relative to control; format: functional; outline: as §2
[4] = Effect on calcein accumulation in multidrug resistant human 2780 AD cells at 0.25 ug/mL relative to control; format: functional; outline: as §2
A549 [5] = assay: Cytotoxicity against human A549 cells by MTT assay; format: cell-based
Outline: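 A549 cells exposed to serial dilutions for 24 h. Viability (%) read by MTT and used to derive IC50. Triplicate cultures.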

A549 [6] = assay: Inhibition of ICAM1 induction in human A549 cells; format: functional, cell-based
Outline: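 A549 cells pretreated 1 h with a range of test concentrations, then stimulated with IL-1α for 6 h. Surface ICAM-1 detected with primary and secondary antibodies plus enzyme substrate, absorbance at 415 nm. Triplicate cultures, IC50 derived.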

[7] = Effect on calcein accumulation in multidrug resistant human 2780 AD cells at 25 ug/mL relative to verapamil; format: functional
[8] = Effect on calcein accumulation in multidrug resistant human 2780 AD cells at 2.5 ug/mL relative to verapamil; format: functional
[9] = Effect on calcein accumulation in multidrug resistant human 2780 AD cells at 0.25 ug/mL relative to verapamil; format: functional

Structure (SMILES) | IC50 (WI-38 VA13) | IC50 (HepG2) | IC50 [1] | Activity [2] | Activity [3] | Activity [4] | IC50 (A549 [5]) | IC50 (A549 [6]) | IC50 (A549 [5]; read-out: IC50) | Activity [7] | Activity [8] | IC50 (A549 [6]; read-out: IC50) | Activity [9]
C[C@]12C(=O)C[C@H]3[C@@H](C=CC4=CC(=O)CC[C@@]43C)[C@@H]1CC[C@@H]2C(=O)CO | 87.7 µg/mL (≈ 256 µM) | 94.9 µg/mL (≈ 277 µM) | 48.1 µg/mL (≈ 140 µM) | 140% | 105% | 110% | – | – | – | – | – | – | –
CC(=O)[C@]12O[C@H]1C[C@H]1[C@@H]3C=CC4=CC(=O)CC[C@]4(C)[C@H]3C[C@@H](O)[C@@]12C | 73.1 µg/mL (≈ 213 µM) | 62.1 µg/mL (≈ 181 µM) | 51.1 µg/mL (≈ 149 µM) | 99% | 108% | 103% | > 100 µM | > 100 µM | – | – | – | – | –
C[C@@H](O)[C@H]1CC[C@H]2[C@@H]3C=CC4=CC(=O)CC[C@]4(C)[C@H]3CC(=O)[C@]12C | 57.4 µg/mL (≈ 175 µM) | 49.2 µg/mL (≈ 150 µM) | 66.4 µg/mL (≈ 202 µM) | 138% | 127% | 116% | – | – | > 300 µM | 93% | 117% | > 300 µM | 120%
CC(=O)C1=CC[C@H]2[C@@H]3C=CC4=CC(=O)CC[C@]4(C)[C@H]3C[C@@H](O)[C@]12C [NERIDIENONE A] | 0.68 µg/mL (≈ 2.08 µM) | 2.5 µg/mL (≈ 7.66 µM) | 4.9 µg/mL (≈ 15 µM) | 107% | 92% | 109% | – | – | 53.1 µM | – | – | 7 µM | –
C[C@]12C(=O)C[C@H]3[C@@H](C=CC4=CC(=O)CC[C@@]43C)[C@@H]1CC[C@@H]2[C@H](O)CO [NERIDIENONE B] | > 100 µg/mL | > 100 µg/mL | 73.5 µg/mL (≈ 213 µM) | 148% | 154% | 110% | – | – | – | 100% | 141% | – | 113%
COc1ccc(CCN(C)CCCC(C#N)(c2ccc(OC)c(OC)c2)C(C)C)cc1OC (stereo not given) [VERAPAMIL] | – | – | – | 148% | 109% | 97% | – | – | – | – | – | – | –
